Test results from ChEMBL document CHEMBL3232837, “Synthesis and evaluation of new Hsp90 inhibitors based on a 1,4,5-trisubstituted 1,2,3-triazole scaffold” (J Med Chem, 2014).
pIC50: −log10 of the molar value. Active and inactive are the calls of the source. The rule behind the calls is not given here.

Legend:
Mus musculus [1] = experiment: (§1) In vivo inhibition of HSP90 in human A431 cells overexpressing EGFR xenografted in CD-1 nude mouse assessed as downregulation of CDK4 protein expression at 50 mg/kg, ip administered as q5d/week for 2 weeks starting 3 days after tumor injection measured at 2 hrs post last dose by Western blot analysis; assay type: functional, organism-based; design: dose 50 mg/kg; details: A-431
[2] = Toxicity in ip dosed CD-1 nude mouse xenografted with human A431 cells overexpressing EGFR administered as q5d/week for 2 weeks starting 3 days after tumor injection measured on day 5 post last dose; assay type: organism-based, A-431; details: in vivo
How it was run: (§2)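 Female athymic nude mice, 5–6 weeks old, implanted s.c. in the right flank with 5 × 10^6 exponentially growing tumour cells and given i.p. doses (mg/10 mL/kg) over 2 weeks starting 3 days after implantation. Toxicity endpoints were maximum body weight loss, BWL% = 100 − [(mean BW day x / mean BW day 1) × 100], and deaths occurring before the first control death.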

[3] = Metabolic stability in human plasma assessed as compound remaining at 5 uM measured at 120 mins by LC/MS analysis; assay type: ADME, cell-free
How it was run: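 Compound added to human plasma at 5 µM final and incubated at 37 °C for up to 120 min. Samples quenched in two volumes of chilled acetonitrile and centrifuged at 4 °C. Remaining compound quantified by LC/MS.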

NCI-H460 [4] = experiment: Induction of apoptosis in human NCI-H460 cells assessed as cell with hypodiploid DNA content at 2 times IC50 after 24 to 72 hrs by propidium iodide staining-based FACS flow cytometric analysis; assay type: functional
Mus musculus [5] = experiment: as §1, with “human GTL16” for “human A431”, “overexpressing c-Met” for “overexpressing EGFR”, “at 6” for “at 2”; assay type: functional, organism-based; design: dose 50 mg/kg
Mus musculus [6] = experiment: In vivo inhibition of HSP90 in human A431 cells overexpressing EGFR xenografted in CD-1 nude mouse assessed as downregulation of AKT protein expression at 50 mg/kg, ip administered as q5d/week for 2 weeks starting 3 days after tumor injection measured at 2 hrs post last dose by Western blot analysis; assay type: functional, organism-based; design: dose 50 mg/kg; details: A-431
NCI-H460 [7] = experiment: Cell cycle arrest in human NCI-H460 cells assessed as accumulation at G2/M phase at 2 times IC50 after 24 to 72 hrs by propidium iodide staining-based FACS flow cytometric analysis; assay type: functional
Mus musculus [8] = experiment: as §1, with “human GTL16” for “human A431”, “overexpressing c-Met” for “overexpressing EGFR”, “of c-Met” for “of CDK4”, “at 6” for “at 2”; assay type: functional, organism-based; design: dose 50 mg/kg
A-431 = experiment: Antitumor activity against human A431 cells overexpressing EGFR xenografted in CD-1 nude mouse assessed as tumor growth inhibition at 50 mg/kg, ip administered as q5d/week for 2 weeks starting 3 days after tumor injection measured on day 5 post last dose relative to vehicle-treated control; assay type: functional, organism-based; design: dose 50 mg/kg
How it was run: (§3)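 Female athymic nude mice, 5-6 weeks old; 5 × 10^6 exponentially growing tumor cells inoculated s.c. in right flank. Treatment i.p. from day 3 after tumor injection. Tumor volume measured biweekly as d²·D/2. TVI% = 100 − (mean TV treated/mean TV control × 100), evaluated 5 days after last treatment; Mann-Whitney test vs vehicle group.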

Mus musculus [9] = experiment: In vivo inhibition of HSP90 in human A431 cells overexpressing EGFR xenografted in CD-1 nude mouse assessed as induction of HSP70 protein expression at 50 mg/kg, ip administered as q5d/week for 2 weeks starting 3 days after tumor injection measured at 2 hrs post last dose by Western blot analysis; assay type: functional, organism-based; design: dose 50 mg/kg; details: A-431
GTL 16 = experiment: Antitumor activity against human GTL16 cells overexpressing c-Met xenografted in CD-1 nude mouse assessed as tumor growth inhibition at 50 mg/kg, ip administered as q5d/week for 2 weeks starting 3 days after tumor injection measured on day 5 post last dose relative to vehicle-treated control; assay type: functional, organism-based; design: dose 50 mg/kg; how it was run: as §3
Mus musculus [10] = experiment: (§4) In vivo inhibition of HSP90 in human GTL16 cells overexpressing c-Met xenografted in CD-1 nude mouse assessed as induction of HSP70 protein expression at 50 mg/kg, ip administered as q5d/week for 2 weeks starting 3 days after tumor injection measured at 6 hrs post last dose by Western blot analysis; assay type: functional, organism-based; design: dose 50 mg/kg
Mus musculus [11] = experiment: as §4, with “downregulation” for “induction”, “AKT” for “HSP70”; assay type: functional, organism-based; design: dose 50 mg/kg
[12] = Toxicity in ip dosed CD-1 nude mouse xenografted with GTL16 cells overexpressing c-Met administered as q5d/week for 2 weeks starting 3 days after tumor injection measured on day 5 post last dose; assay type: organism-based; details: in vivo; how it was run: as §2
Mus musculus [13] = experiment: as §1, with “EGFR” for “CDK4”; assay type: functional, organism-based; design: dose 50 mg/kg; details: A-431
Histone deacetylase 2 = Histone deacetylase 2 (Homo sapiens, UniProt Q92769); experiment: Inhibition of human HDAC-2 using RHKK(Ac) as substrate by fluorescence assay
Chain of Histone deacetylase 2 (Q92769 whole entry): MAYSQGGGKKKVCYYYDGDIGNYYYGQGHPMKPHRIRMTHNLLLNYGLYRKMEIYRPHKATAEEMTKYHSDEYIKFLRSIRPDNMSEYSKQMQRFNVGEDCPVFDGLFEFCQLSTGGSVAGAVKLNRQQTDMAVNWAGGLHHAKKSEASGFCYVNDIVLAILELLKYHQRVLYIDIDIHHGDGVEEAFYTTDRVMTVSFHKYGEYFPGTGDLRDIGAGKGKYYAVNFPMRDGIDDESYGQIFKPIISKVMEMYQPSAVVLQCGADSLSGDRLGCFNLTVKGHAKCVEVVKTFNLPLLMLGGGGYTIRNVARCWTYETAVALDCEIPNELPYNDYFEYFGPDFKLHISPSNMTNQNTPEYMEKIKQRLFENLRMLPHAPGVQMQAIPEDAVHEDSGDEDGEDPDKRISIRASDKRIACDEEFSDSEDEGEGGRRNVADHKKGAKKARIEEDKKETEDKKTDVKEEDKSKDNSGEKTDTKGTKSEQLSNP

Histone deacetylase 8 = molecular target: T1, Histone deacetylase 8 (Homo sapiens, UniProt Q9BY41); experiment: Inhibition of human HDAC-8 using RHKK(Ac) as substrate by fluorescence assay
T1 sequence (Q9BY41 whole entry): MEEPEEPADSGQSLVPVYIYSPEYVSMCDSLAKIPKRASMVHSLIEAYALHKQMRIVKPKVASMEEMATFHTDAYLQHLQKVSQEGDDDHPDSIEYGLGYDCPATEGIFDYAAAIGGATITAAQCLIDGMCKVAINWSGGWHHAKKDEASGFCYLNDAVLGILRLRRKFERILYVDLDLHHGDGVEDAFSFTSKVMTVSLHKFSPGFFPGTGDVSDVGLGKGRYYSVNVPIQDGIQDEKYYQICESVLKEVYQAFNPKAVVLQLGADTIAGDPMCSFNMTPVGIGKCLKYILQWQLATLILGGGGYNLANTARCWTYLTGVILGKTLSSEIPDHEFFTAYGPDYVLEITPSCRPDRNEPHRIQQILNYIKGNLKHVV

[14] = molecular target: Histone deacetylase 3/Nuclear receptor corepressor 2 (HDAC3/NCoR2) (Homo sapiens, UniProt O15379); experiment: Inhibition of human HDAC-3/NCOR2 using RHKK(Ac) as substrate by fluorescence assay; assay type: protein-complex assay
Histone deacetylase 1 = Histone deacetylase 1 (Homo sapiens, UniProt Q13547); experiment: Inhibition of human HDAC-1 using RHKK(Ac) as substrate by fluorescence assay
Chain of Histone deacetylase 1 (Q13547 whole entry): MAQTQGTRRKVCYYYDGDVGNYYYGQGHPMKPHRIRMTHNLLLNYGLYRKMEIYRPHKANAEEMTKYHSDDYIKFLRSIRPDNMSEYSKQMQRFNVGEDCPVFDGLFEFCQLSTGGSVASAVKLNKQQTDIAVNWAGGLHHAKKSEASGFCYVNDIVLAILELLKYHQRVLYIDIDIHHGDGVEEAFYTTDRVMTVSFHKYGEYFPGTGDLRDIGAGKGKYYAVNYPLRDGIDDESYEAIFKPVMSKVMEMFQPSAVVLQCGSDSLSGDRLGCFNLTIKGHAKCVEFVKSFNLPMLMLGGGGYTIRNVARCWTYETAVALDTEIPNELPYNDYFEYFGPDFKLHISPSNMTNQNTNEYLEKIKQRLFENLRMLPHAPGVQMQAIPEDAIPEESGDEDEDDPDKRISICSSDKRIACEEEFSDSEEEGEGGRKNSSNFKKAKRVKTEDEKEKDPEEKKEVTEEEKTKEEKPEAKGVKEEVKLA

Histone deacetylase 4 = Histone deacetylase 4 (Homo sapiens, UniProt P56524); experiment: Inhibition of human HDAC-4 using RHKK(Ac) as substrate by fluorescence assay
Chain of Histone deacetylase 4 (P56524 whole entry): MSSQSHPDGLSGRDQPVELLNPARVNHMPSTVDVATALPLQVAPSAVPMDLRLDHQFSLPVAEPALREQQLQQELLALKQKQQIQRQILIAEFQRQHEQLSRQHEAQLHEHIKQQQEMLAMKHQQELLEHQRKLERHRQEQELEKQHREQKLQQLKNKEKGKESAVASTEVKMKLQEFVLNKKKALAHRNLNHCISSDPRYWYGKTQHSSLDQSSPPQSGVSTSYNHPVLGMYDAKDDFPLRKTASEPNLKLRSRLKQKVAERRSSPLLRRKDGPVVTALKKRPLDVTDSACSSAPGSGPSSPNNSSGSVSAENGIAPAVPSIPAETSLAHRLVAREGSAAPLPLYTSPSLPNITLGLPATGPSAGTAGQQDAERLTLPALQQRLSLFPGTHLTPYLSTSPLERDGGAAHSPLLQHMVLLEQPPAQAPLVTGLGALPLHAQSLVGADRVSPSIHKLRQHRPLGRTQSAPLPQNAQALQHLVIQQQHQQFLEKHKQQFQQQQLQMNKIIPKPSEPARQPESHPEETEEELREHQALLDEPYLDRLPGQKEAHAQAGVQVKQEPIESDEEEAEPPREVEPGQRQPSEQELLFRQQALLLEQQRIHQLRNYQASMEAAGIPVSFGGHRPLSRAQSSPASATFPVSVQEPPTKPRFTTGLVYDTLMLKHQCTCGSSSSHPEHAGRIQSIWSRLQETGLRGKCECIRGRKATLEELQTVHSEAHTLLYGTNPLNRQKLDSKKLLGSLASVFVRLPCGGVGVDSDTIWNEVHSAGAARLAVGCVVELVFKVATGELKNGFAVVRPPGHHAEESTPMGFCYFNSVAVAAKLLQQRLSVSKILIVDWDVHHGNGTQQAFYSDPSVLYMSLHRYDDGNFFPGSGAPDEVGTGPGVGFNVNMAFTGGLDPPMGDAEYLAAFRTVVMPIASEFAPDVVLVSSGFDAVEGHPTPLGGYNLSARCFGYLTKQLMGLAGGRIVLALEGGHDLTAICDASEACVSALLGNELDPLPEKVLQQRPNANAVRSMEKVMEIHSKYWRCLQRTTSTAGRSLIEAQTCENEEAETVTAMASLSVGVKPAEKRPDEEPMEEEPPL

NCI-H460 [15] = experiment: Cytotoxicity against human NCI-H460 cells assessed as growth inhibition after 72 hrs by SRB assay; assay type: functional, cell-based; details: NCI-H460, 72 h
How it was run: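 NCI-H460 cells grown in RPMI-1640 with 10% heat-inactivated FBS, seeded at about 10% confluence and allowed 24 h recovery. Exposed to graded drug concentrations or solvent for 72 h. Surviving fraction measured by sulforhodamine B. IC50 is the concentration giving a 50% drop in cell number vs vehicle, from dose-response curve fitting; mean of n=4 with SD.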

[16] = molecular target: T2, Polyamine deacetylase HDAC10 (Homo sapiens, UniProt Q969S8); experiment: Inhibition of human HDAC-10 using RHKK(Ac) as substrate by fluorescence assay
T2 sequence (Q969S8 whole entry): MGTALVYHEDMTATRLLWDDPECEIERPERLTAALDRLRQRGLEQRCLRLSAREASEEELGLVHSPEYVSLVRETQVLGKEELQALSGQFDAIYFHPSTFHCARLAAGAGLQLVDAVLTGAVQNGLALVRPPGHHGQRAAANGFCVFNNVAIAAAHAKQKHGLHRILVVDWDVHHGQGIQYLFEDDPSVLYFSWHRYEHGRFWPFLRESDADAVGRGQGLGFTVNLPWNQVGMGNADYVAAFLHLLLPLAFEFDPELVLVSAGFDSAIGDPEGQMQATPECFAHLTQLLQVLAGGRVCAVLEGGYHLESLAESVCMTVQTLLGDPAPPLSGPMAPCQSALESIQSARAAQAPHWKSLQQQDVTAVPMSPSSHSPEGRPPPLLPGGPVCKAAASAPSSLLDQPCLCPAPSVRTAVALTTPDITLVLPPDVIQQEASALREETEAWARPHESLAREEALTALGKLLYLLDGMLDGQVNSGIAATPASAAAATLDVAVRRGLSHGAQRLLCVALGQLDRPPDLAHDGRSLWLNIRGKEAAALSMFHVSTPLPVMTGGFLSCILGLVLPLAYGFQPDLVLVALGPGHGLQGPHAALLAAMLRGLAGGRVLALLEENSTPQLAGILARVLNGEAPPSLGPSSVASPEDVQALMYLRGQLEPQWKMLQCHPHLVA

Histone deacetylase 5 = Histone deacetylase 5 (Homo sapiens, UniProt Q9UQL6); experiment: Inhibition of human HDAC-5 using RHKK(Ac) as substrate by fluorescence assay
Chain of Histone deacetylase 5 (Q9UQL6 whole entry): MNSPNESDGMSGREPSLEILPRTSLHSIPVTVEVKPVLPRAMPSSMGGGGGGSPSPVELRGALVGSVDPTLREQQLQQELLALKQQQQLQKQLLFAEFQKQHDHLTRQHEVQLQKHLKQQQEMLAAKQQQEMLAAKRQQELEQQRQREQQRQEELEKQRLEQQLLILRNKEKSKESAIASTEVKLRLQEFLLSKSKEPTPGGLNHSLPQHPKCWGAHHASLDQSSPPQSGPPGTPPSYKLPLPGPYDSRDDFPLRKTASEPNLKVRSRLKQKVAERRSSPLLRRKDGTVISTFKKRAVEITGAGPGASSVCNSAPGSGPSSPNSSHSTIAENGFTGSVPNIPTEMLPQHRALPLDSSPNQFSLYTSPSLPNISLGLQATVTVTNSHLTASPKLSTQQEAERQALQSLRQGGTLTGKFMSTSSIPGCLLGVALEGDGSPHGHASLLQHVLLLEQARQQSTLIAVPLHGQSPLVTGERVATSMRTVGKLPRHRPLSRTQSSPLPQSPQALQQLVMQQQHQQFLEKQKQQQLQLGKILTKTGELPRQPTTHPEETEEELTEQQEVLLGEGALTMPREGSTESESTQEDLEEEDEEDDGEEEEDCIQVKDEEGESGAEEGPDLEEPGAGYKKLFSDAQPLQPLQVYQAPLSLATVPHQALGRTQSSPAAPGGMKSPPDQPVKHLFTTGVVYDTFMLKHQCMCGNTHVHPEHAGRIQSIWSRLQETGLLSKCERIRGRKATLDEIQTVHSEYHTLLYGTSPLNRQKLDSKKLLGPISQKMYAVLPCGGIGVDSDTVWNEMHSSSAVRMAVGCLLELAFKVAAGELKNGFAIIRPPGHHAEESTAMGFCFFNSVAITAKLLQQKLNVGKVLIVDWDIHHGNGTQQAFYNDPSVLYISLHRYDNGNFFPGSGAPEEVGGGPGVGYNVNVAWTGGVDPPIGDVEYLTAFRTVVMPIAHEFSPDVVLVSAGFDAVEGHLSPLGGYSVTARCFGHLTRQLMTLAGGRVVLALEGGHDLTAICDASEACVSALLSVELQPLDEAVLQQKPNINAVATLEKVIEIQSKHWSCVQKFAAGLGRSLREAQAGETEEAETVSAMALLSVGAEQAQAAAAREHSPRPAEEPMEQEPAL

[17] = molecular target: T3, Protein deacetylase HDAC6 (Homo sapiens, UniProt Q9UBN7); experiment: Inhibition of human HDAC-6 using RHKK(Ac) as substrate by fluorescence assay
T3 sequence (Q9UBN7 whole entry): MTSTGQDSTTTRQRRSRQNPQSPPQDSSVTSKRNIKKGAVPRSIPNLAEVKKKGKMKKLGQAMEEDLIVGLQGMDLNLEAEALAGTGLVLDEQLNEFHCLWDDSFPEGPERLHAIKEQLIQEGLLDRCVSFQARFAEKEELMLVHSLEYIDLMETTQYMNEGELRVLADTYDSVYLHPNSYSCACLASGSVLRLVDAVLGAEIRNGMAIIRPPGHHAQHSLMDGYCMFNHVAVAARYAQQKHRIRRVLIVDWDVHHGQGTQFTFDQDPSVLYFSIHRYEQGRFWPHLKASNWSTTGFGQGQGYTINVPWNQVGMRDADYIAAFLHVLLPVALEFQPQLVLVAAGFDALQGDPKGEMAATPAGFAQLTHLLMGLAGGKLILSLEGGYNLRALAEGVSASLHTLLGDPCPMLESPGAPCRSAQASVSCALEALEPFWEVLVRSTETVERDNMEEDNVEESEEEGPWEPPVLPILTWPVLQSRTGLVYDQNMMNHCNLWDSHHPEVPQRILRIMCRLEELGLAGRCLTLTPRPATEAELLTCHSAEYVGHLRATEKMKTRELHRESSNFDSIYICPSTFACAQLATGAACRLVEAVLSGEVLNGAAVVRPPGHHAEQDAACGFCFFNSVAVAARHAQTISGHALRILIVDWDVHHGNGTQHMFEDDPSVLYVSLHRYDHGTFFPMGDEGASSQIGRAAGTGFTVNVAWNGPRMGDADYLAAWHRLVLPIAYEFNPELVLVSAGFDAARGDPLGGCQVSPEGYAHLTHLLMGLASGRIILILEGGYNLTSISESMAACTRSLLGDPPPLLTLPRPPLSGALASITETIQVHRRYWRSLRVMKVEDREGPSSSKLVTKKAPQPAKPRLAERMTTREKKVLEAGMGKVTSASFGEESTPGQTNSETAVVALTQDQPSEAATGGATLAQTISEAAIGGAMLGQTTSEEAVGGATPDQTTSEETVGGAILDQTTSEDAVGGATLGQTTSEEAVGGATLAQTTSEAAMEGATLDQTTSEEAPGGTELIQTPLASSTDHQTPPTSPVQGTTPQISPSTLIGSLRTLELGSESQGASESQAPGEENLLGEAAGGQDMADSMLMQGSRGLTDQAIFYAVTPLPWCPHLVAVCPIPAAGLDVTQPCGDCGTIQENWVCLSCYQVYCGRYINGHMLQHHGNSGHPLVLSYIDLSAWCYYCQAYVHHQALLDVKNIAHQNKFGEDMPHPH

[18] = molecular target: Heat shock protein HSP 90-alpha (Homo sapiens, UniProt P07900); experiment: Displacement of GM-FITC from full-length recombinant human Hsp90-alpha after 4 hrs by fluorescence polarization assay
Histone deacetylase 11 = molecular target: T4, Histone deacetylase 11 (Homo sapiens, UniProt Q96DB2); experiment: Inhibition of human HDAC-11 using RHKK(Ac) as substrate by fluorescence assay
T4 sequence (Q96DB2 whole entry): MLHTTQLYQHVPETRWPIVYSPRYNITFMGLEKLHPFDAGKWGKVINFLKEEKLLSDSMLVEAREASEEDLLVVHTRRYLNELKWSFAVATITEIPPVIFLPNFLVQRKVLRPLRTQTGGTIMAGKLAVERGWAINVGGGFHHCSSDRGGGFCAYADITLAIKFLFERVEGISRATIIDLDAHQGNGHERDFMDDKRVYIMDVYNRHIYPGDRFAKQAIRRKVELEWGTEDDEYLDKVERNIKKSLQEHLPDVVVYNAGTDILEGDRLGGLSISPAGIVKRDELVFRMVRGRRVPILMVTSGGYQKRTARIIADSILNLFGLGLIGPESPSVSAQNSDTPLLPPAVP

CCNC(=O)c1noc(-c2cc(C(C)C)c(O)cc2O)c1-c1ccc(CN2CCOCC2)cc1 [LUMINESPIB]
inhibition (Mus musculus [1]): Active | MTD at 2 weeks [2]: 50 mg/kg | remaining at 2 h, 5 µM [3]: 56% | Activity (NCI-H460 [4]): Active | inhibition (Mus musculus [5]): Active | inhibition (Mus musculus [6]): Active | Activity (NCI-H460 [7]): Active | inhibition (Mus musculus [8]): Active | TGI (A-431): Active | inhibition (Mus musculus [9]): Active | TGI (GTL 16): Active | inhibition (Mus musculus [10]): Active | inhibition (Mus musculus [11]): Active | MTD at 2 weeks [12]: 50 mg/kg | inhibition (Mus musculus [13]): Active

CC(C)c1cc(-n2nnc(C(=O)NCCCCCCC(=O)NO)c2-c2ccc(CN3CCOCC3)cc2)c(O)cc1O
pIC50 (Histone deacetylase 2): 5.25 | pIC50 (Histone deacetylase 8): 6.14 | pIC50 [14]: 5.55 | pIC50 (Histone deacetylase 1): 5.51 | pIC50 (Histone deacetylase 4): 4.15 | pIC50 (NCI-H460 [15]): < 6.00 | pIC50 [16]: 5.49 | pIC50 (Histone deacetylase 5): 5.72 | pIC50 [17]: 7.92 | pIC50 [18]: 7.51 | pIC50 (Histone deacetylase 11): 5.75
